hIAP block = human IAP inhibition | P09923 | purified IAP, CDP-Star luminescence, 30 min | inhibition, % at 10 µM | 330,000 compounds, 0.12% hits | AID 2544;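 active = inhibition reaching a set limit with compound at 10 µM in the primary screen, cut at about 35% in these data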
Target sequence (P09923 whole entry, looked up): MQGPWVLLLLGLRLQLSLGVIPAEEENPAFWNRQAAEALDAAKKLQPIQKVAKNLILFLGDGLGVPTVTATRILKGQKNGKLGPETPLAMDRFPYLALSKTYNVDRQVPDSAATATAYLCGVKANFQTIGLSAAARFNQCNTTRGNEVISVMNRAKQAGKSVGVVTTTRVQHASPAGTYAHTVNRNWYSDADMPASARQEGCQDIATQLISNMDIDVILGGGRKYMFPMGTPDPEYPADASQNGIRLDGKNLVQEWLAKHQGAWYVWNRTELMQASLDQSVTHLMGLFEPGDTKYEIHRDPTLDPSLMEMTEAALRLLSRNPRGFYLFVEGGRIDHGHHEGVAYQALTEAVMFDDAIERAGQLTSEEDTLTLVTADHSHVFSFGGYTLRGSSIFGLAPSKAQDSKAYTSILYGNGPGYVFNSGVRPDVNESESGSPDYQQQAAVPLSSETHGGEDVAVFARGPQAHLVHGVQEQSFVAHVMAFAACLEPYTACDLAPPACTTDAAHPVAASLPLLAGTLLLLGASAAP
mIAP inh = mouse IAP inhibition | purified mouse IAP, CDP-Star luminescence, 30 min | inhibition, % at 10 µM | 330,000 compounds, 0.2% hits;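 active = inhibition of at least 40% at 10 µM in the primary screen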
bIAP activator = intestinal alkaline phosphatase (bovine) activation; activation factor at 20 µM; 200,000 compounds, 0.17% hits; purified bovine IAP, CDP-star luminescence, 30 min; hits give high values; fold of DMSO-control signal, blank-subtracted;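 active = activation factor of 2 or more at 20 µM, a signal rise over negative controls twice the positive control's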
bIAP inh = blocks bovine intestinal alkaline phosphatase activity | purified bovine IAP, CDP-star luminescence, 30 min | inhibition, % at 20 µM | 190,000 tested, under 10 active | AID 1019;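 active = over 50% inhibition of intestinal alkaline phosphatase at 20 µM in the single-dose screen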
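test system = bovine IAP enzyme | medium = DEA buffer 100 mM, pH 9.8, with MgCl2 1.0 mM, ZnCl2 0.02 mM | detection = luminescence | dosing = single compound dose of 20 µM, 2% DMSO final | incubation = 30 min reaction at room temperature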
hIAP activ = increases human intestinal alkaline phosphatase activity; P09923; purified human IAP, CDP-Star luminescence, 30 min; hits give high values; 1 = vehicle-only enzyme, 0 = enzyme-free background; activation factor at 10 µM; 330,000 compounds, 0.16% hits;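 active = activation factor of the enzyme at least 2-fold when tested at 20 µM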
mIAP act = increases mouse intestinal alkaline phosphatase activity; muIAP, CDP-Star luminescence, 30 min; hits give high values; 1 = vehicle-only enzyme signal, 0 = enzyme-free wells; activation factor at 10 µM; 330,000 compounds, 0.24% hits;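 active = activation factor of at least 2 at 20 µM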
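Assay system: mouse IAP enzyme; reagent: chemiluminescent substrate CDP-Star; dosing: test compounds delivered from DMSO solution; schedule: 30 min at room temperature; measured by: luminescence from enzymatic CDP-Star hydrolysis; controls: DMSO-only wells and no-enzyme negative control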
hIAP act conf = human IAP activation confirmation | purified IAP, CDP-Star luminescence, 30 min; hits give low values | AID 434926 | 880 compounds, 10% hits | activation (%Activity, negative = activation), % at 8.3 µM | shares compounds with hIAP activ;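 active = at least twofold enzyme activation in any of six single-dose repeats, which the averaged readout prints as negative percent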
Each line names hits and unclear results; the compound was inactive in the other large screens (follow-up assays come after a bar, where shown). Sampled rows, rich in hits. Any-hit rate of the full collection: about 0.72%.

Cc1nn(Cc2ccc(F)cc2)c(C)c1NC(=O)C1c2ccccc2Oc2ccccc21	mIAP act 2.88
O=c1/c(=C\c2ccc(O)cc2)sc2n1C(c1ccccc1)C(c1ccccc1)=NN=2 (stereo unspecified)	hIAP block 37 | hIAP act conf inactive
CN(C)c1ccc(N2C(=NC(=O)CCC3CCCC3)SC3CS(=O)(=O)CC32)cc1 (stereo unspecified)	none (no result: bIAP activator, bIAP inh)
CCN(CCNC(=O)C1CCN(Cc2nc(-c3ccc(Cl)cc3)oc2C)CC1)c1ccccc1	none
CCc1nn(CC(=O)NC2CCN(Cc3ccccc3)CC2)c(=O)c2cc3cc(F)ccc3n12	none (no result: bIAP activator, bIAP inh)
CC1CCCN(C(C(=O)Nc2ccc3c(c2)OCCO3)c2ccccc2)C1 (stereo unspecified)	none
Cc1ccc(NC(=O)CCS(=O)(=O)c2cc3c(cc2Cl)NC(=O)CO3)cc1	hIAP block 37 (no result: bIAP activator, bIAP inh) | hIAP act conf inactive
COc1ccc(OC)c(/C=N/NC(=O)c2[nH]ncc2Br)c1	none (no result: bIAP activator, bIAP inh)
COCCCNC(=S)Nc1ccccc1C	none
COc1cc([C@H]2c3[nH]c4ccccc4c3C[C@H]3C(=O)N4[C@@H](c5cc(OC)c(OC)c(OC)c5)c5[nH]c6ccccc6c5C[C@H]4C(=O)N23)cc(OC)c1OC	mIAP act 3.8
Cc1cc(-c2csc(NC(=O)c3ccc(=O)[nH]c3)n2)c(C)n1Cc1ccccc1	none
NS(=O)(=O)c1ccc(NC(=O)c2cc(-c3ccccc3O)n[nH]2)cc1	hIAP activ 2 (no result: bIAP activator, bIAP inh) | hIAP act conf inactive
N#C/C(=N\Nc1ccc([N+](=O)[O-])cc1)C(N)=S	hIAP block 35 (no result: bIAP activator, bIAP inh) | hIAP act conf inactive
CC(Sc1ccc(Cl)cc1)C(=O)NNC(=O)c1ccccc1O (stereo unspecified)	hIAP activ 2.48 (no result: bIAP activator, bIAP inh) | hIAP act conf inactive
COc1cc(CC(=O)OCC(=O)NCc2cccs2)cc(OC)c1OC	none (no result: bIAP activator, bIAP inh)
COc1cc(C(=O)NCCC(=O)N2CCC3(CC2)NCCc2[nH]cnc23)cc(OC)c1OC	none (no result: bIAP activator, bIAP inh)
Cc1ccc(O)c(/C=N/NC(=O)c2[nH]ncc2Br)c1	hIAP activ 2.2 | hIAP act conf inactive
Cc1ccc(NC(=O)C2CCC(=O)N2)cc1C (stereo unspecified)	none
Cc1ccc(NC(=S)NCCN(C2CCCCC2)C2CCCC2)cc1	none (no result: bIAP inh)
CCOC(=O)c1cccc(NC(=O)Nc2ccc(OCC)cc2)c1	mIAP act 2.91
CNC(=O)Nc1cccc(C(F)(F)F)c1	none
CCCn1c(SCC(=O)NCCCN2CCCC2=O)nc2ccccc2c1=O	none (no result: bIAP activator, bIAP inh)
COc1ccc(C(=O)Nc2ccc(C3CC3(Cl)Cl)cc2)cc1 (stereo unspecified)	none
Cc1c(C(=O)N2CCCC2)c(S(=O)(=O)N2CCN(c3ccccc3F)CC2)c(C)n1C	none (no result: bIAP activator, bIAP inh)
COc1cc(/C=C2/C(=O)N(c3cccc(Br)c3)N=C2C)cc(OC)c1O	hIAP block 36 (no result: bIAP activator, bIAP inh) | hIAP act conf inactive
CS(=O)(=O)c1ccc(Cl)c(NC(=O)Cc2ccsc2)c1	hIAP block 36 (no result: bIAP activator, bIAP inh) | hIAP act conf inactive
CC(=O)CCc1ccc(Oc2nc(-c3cccnc3)nc3ccccc23)cc1	hIAP block 36 | hIAP act conf inactive
COc1cccc(C(O)c2nc3ccccc3n2C(C)C)c1OC (stereo unspecified)	none (no result: bIAP activator, bIAP inh)
COC(=O)c1cc(NC(=O)COC(=O)C2COc3ccccc3O2)cc(C(=O)OC)c1 (stereo unspecified)	none (no result: bIAP activator, bIAP inh)
Cc1nc(Nc2nc3c(c(=O)[nH]2)CCC3)nc2ccccc12	hIAP activ 2.8 (no result: bIAP activator, bIAP inh) | hIAP act conf -78
CN(C(=O)CSc1ncccc1C(=O)O)c1ccccc1	hIAP block 36 | hIAP act conf inactive
COc1ccc(CCNC(=O)c2cc(-c3cc(C)cc(C)c3O)n[nH]2)cc1OC	none (no result: bIAP activator, bIAP inh)
COc1cccc(C(O)c2nc3ccccc3n2C(C)C)c1 (stereo unspecified)	bIAP activator 2.1
CC(=O)C1=C(C)NC(SCC(=O)c2cc(Cl)ccc2Cl)=C(C#N)C1c1ccco1 (stereo unspecified)	none
COC(=O)c1sccc1NC(=O)Nc1cccc([N+](=O)[O-])c1	mIAP inh 66 (no result: bIAP activator, bIAP inh)
O=C(CCCSc1ccccc1)Nc1nc(-c2ccco2)c(-c2ccco2)s1	none (no result: hIAP block, mIAP inh, hIAP activ, mIAP act)
Cc1ccc(F)cc1NC(=O)c1cnccn1	none
C=CCN(c1ccc(C(=O)NCCCn2ccnc2)cc1)S(C)(=O)=O	none (no result: bIAP activator, bIAP inh)
COc1ccc(/C=C/CN2CCC(n3nccc3NC(=O)C3CCCC3)CC2)cc1	hIAP activ 2.1 (no result: bIAP activator, bIAP inh) | hIAP act conf inactive
CNC(C)C(=O)NC(C(=O)N1CCCC1C(=O)Nc1ccc2ncccc2c1)C(C)C (stereo unspecified)	none (no result: bIAP activator, bIAP inh)
Cc1nnc(SCC(=O)NCc2cccs2)n1-c1ccccc1	hIAP activ 2.1 | hIAP act conf inactive
CCOC(=O)C1=C(c2ccccc2)N=c2s/c(=C\c3cccc(O)c3)c(=O)n2C1c1cccs1 (stereo unspecified)	none
Cc1cc(-n2c(SCC(=O)NCCC3=CCCCC3)nc3n[nH]c(C)c3c2=N)ccc1Cl	hIAP activ 2.1 (no result: bIAP activator, bIAP inh) | hIAP act conf inactive
O=C(CC(=O)c1ccccc1)Nc1ccccn1	hIAP block 42 (no result: bIAP activator, bIAP inh) | hIAP act conf inactive
CN(Cc1ccccc1)C(=O)c1[nH]cnc1C(=O)NCc1ccccc1	none (no result: bIAP activator, bIAP inh)
Cn1c(CNC(=O)CNC(=O)c2cccc(F)c2)cc(=O)n(C)c1=O	none (no result: bIAP activator, bIAP inh)
COc1ccccc1NC(=S)NCc1ccc(Cl)cc1	none (no result: bIAP activator, bIAP inh)
COc1cc(/C=C2/C(=O)N(c3ccc(Br)cc3)N=C2C)cc([N+](=O)[O-])c1O	hIAP block 38 (no result: bIAP activator, bIAP inh) | hIAP act conf inactive
COc1ccc(Cl)cc1NC(=S)NCCO	none
COc1ccc(S(=O)(=O)N(CC(=O)N2CCOCC2)Cc2ccccc2)cc1	hIAP activ 3.2 | hIAP act conf inactive
CC(=O)NC(=S)Nc1ccc(NC(=S)NC(=O)/C=C/c2ccco2)cc1	none (no result: bIAP activator, bIAP inh)
CCOC(=O)C(=O)N/N=C(/c1ccccc1)c1ccc(OC)cc1	hIAP block 37 (no result: bIAP activator, bIAP inh) | hIAP act conf inactive
COCc1cc(=O)[nH]c(Nc2nc3ccc(C)cc3o2)n1	hIAP activ 2.1 | hIAP act conf inactive
CCCCC(CC)C(=O)Nc1cc(=O)[nH]c2nc3ccccc3n12 (stereo unspecified)	hIAP activ 2 (no result: bIAP activator, bIAP inh) | hIAP act conf inactive
Cc1cc(C)cc(N2CC(O)=C(c3nc4ccccc4c(=O)[nH]3)C2=N)c1	none
COc1ccc(CC(=O)N2CCCC2)c(OC)c1	none (no result: bIAP activator, bIAP inh)
O=C(O)CCC(=O)Nc1ccccc1C(=O)NC1CCCCC1	hIAP activ 2.1 | hIAP act conf inactive
Cc1ccc(CN2[C@@H](CC3CCCCC3)COCCS2(=O)=O)cc1	none (no result: bIAP activator, bIAP inh)
CCn1cnc2sc(C(=O)O)c(C)c2c1=O	hIAP activ 3.9 | hIAP act conf inactive
